Shown are actives, neighbours in structure and some others; about 2.1% of the full set was active somewhere.
APJ agonist = agonists of human apelin receptor APJ, primary screen, CHO-K1 cells, PathHunter beta-arrestin, luminescence. 330,000 compounds, 0.11% hits. 0% DMSO wells, 100% apelin. AID 2520, 2010. P35414. activation, % at 20 µM;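 active means activation more than six SD over the plate average, tested at 20 µM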
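assay system = CHO-K1 APJ beta-arrestin complementation cell line | input = cell density 1000 per well | dosing = compound 20 µM once, DMSO 1% | timing = compound 90 min 25 °C, reagent 1 h | measured by = luminescence from split beta-galactosidase complementation, Galacton Star/Emerald II substrate | read-out basis = APJ agonist activity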
HTR2A ag = mouse Htr2a agonists via beta-arrestin recruitment, primary screen, cell-based, luminescence. CHO-K1 mHTR2A beta-arrestin complementation; percent of 30 µM serotonin response. activation, % at 7.6 µM. 360,000 compounds, 0.66% hits. AID 624169, 2012;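 active means activation above a run cutoff, the mean activation of all tested compounds plus 3 SD, cut at about 14% in these data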
Target sequence (P35363 whole entry, looked up): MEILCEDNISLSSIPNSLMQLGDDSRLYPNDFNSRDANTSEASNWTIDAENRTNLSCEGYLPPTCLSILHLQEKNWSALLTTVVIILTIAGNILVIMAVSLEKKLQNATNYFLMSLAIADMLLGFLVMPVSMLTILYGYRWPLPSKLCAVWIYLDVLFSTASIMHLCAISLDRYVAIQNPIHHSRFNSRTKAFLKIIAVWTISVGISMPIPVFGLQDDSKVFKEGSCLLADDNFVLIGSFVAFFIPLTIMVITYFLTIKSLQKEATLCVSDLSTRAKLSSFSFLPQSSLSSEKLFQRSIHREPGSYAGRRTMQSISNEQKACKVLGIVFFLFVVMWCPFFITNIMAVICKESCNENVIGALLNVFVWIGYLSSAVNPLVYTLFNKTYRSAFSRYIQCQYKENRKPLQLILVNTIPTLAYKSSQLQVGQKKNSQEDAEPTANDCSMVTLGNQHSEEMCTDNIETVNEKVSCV
CXCR6 block = CXCR6 receptor inhibitors, primary screen, cell-based, beta-arrestin, luminescence, CHO-K1 PathHunter, 1536-well. C-X-C chemokine receptor type 6 (Homo sapiens), O00574. AID 602244, 2012. inhibition, % at 20 µM. 360,000 compounds, 0.36% hits; in the data active means inhibition above about 34%, passing the limit was not always enough;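 further: antagonist mode with CXCL16 agonist at 10 nM final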
EBI2 block = EBI2 receptor antagonists, beta-arrestin recruitment, primary screen, cell-based, luminescence, 7a,25-OHC stimulation, uHTS. G-protein coupled receptor 183 (Homo sapiens), P32249. 7a,25-OHC stimulated. inhibition, % at 5 µM. 360,000 compounds, 0.81% hits. AID 651636, 2012; in the data active means inhibition above about 38%;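 further: enzyme fragment complementation signal reports receptor beta-arrestin coupling in cells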
CCR6 antagonist = CCR6 receptor antagonists, primary screen, cell-based, CHO-K1, luminescence, beta-arrestin, uHTS | 340,000 compounds, 0.49% hits | C-C chemokine receptor type 6 (Homo sapiens), P51684 | CHO-K1 CCR6 PathHunter beta-arrestin, CCL20-stimulated | inhibition, % at 20 µM;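 active means compounds whose inhibition of the agonist-driven luminescence signal at 20 µM reaches about 50%, limit read from the data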;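 further: cells stimulated with CCL20 at 14 nM final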
APJ antagonist = antagonists of human apelin receptor APJ, primary screen, CHO-K1 cells, beta-arrestin complementation, luminescence | 330,000 compounds, 0.32% hits | P35414 | inhibition, % at 20 µM;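 active means inhibition above about 40% at 20 µM, limit read from the data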;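 further: cells challenged with 10 nM apelin-13 agonist together with compound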
EBI2 antag conf = EBI2 antagonist hit retest, beta-arrestin, confirmation, cell-based, single concentration, luminescence, 7a,25-OHC stimulation; shares compounds with EBI2 block; AID 651997, 2013; 2,400 compounds, 29% hits; inhibition, % at 5 µM; 7a,25-OHC antagonism;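 active means inhibition of at least 50%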
EBI2 ag = EBI2 agonist activity of antagonist hits, confirmation, counter-screen for EBI2 antagonist project, cell-based, single concentration, agonist mode, luminescence; shares compounds with EBI2 block; EBI2-expressing cells, 60 min; 0% vehicle, 100% 7α,25-dihydroxycholesterol control; activation, % at 5 µM; 2,400 tested, under 10 active; AID 652000, 2013;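 active means activation of at least 50%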
bGal cs = E. coli beta-galactosidase enzyme inhibition, confirmation, counter-screen for EBI2 antagonist project, biochemical, luminescence, single concentration; AID 652176, 2013; purified beta-galactosidase, luminescent Galacton Star, 15 min; shares compounds with EBI2 block; inhibition, % at 5 µM; 2,400 compounds, 1% hits;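 active means replicate-average signal at least 3 plate SD below neutral wells, shown as high inhibition, flagging enzyme-inhibiting false positives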;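 further: higher means stronger loss of beta-gal luminescence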
A number is an active result; n = inactive; x = no result shown.

SMILES	APJ agonist	HTR2A ag	CXCR6 block	EBI2 block	CCR6 antagonist	APJ antagonist	EBI2 antag conf	EBI2 ag	bGal cs
CCOc1cc(/C=N/NC(=O)c2nnn(-c3nonc3N)c2C)ccc1OCc1cccc(F)c1	n	n	n	42	n	n	n	n	n
Cc1oc(-c2ccc(Cl)cc2)cc1C(=O)NC1CCN(Cc2ccccc2)CC1	n	n	n	41	n	n	n	n	n
O=C(NCCOc1ccccc1)C(c1ccccc1)c1ccccc1	n	n	n	53.4	n	n	n	n	n
COCCCN1C(=O)c2ccc(C(=O)Nc3ccc(OC)cc3)cc2C1=O	n	n	n	58	n	n	n	n	n
Cc1cc(C)cc(-n2c(SCC(=O)NCc3ccc4c(c3)OCO4)nc3ccccc3c2=O)c1	n	n	n	n	n	n	x	x	x
CCc1ccc(NC(=O)N2CCC(c3ccccc3)C2)cc1 (configuration not stated)	n	n	n	83	n	n	63	n	n
CCOc1ccc(NC(=O)NCCN2CCN(c3ccccc3F)CC2)cc1	n	n	n	n	n	n	x	x	x
COc1cccc(C2c3c(oc4ccccc4c3=O)C(=O)N2CCCN2CCOCC2)c1OC (configuration not stated)	x	n	n	n	n	x	x	x	x
Cc1ccc(NS(=O)(=O)c2cc(C(=O)NCCSc3ccc(C)cc3)ccc2C)cc1	n	n	n	44.3	n	n	n	n	n
COc1ccc(Cl)cc1S(=O)(=O)N1CCN(C(=O)COc2ccccc2)CC1	n	n	n	n	n	n	x	x	x
O=C(CSc1nnc(Cc2cccs2)n1C1CCCCC1)N1CCCc2ccccc21	n	n	n	n	n	n	x	x	x
O=C(N/N=C/c1ccco1)c1cc(-c2cccs2)[nH]n1	n	n	n	n	n	n	x	x	x
COc1ccc(-n2c(SCC(=O)Nc3ccccc3C)nc(O)c(Cc3ccccc3)c2=O)cc1	n	n	n	n	n	n	x	x	x
COc1ccc(NC(=O)c2ccc(CN3CCN(c4ccccc4)CC3)cc2)cc1	n	n	n	61	n	n	n	n	n
COc1ccc(C(=O)/C=C/c2ccc(OC(=O)c3cc(OC)c(OC)c(OC)c3)cc2)cc1	n	n	n	45.0	n	n	n	n	n
CC1CCN(c2nc3c(=O)[nH]c(N)nc3n2[C@@H]2O[C@H](CO)[C@@H](O)[C@H]2O)CC1	n	n	n	n	n	n	x	x	x
CCOC(=O)C(=Cc1ccc(Br)cc1)C(=O)OCC	x	n	n	n	n	x	x	x	x
CC(=O)c1ccc(-c2cnc3c(NC=O)cc(-c4ccc(C(=O)N5CCOCC5)cc4)cn23)cc1	x	n	n	n	x	x	x	x	x
COc1cccc(NC(=O)C(Sc2nnc(Nc3ccccc3C)s2)c2ccccc2)c1 (configuration not stated)	n	n	n	46	n	n	n	n	n
CC(C)(C)OC(=O)N(CCc1ccccc1)Cc1ccccc1OCc1cccc(NC(=O)/C=C/c2ccccc2)c1	x	n	n	n	n	x	x	x	x
C=CCn1c(SCC(=O)Nc2ccc3c(c2)OCO3)nnc1-c1ccccc1	n	n	n	n	n	n	x	x	x
CC(=O)O[C@@H]1[C@H](Oc2c(O)c(C)c3c4c2[C@H](C)CC[C@H]4[C@H](C)C[C@@H]3C=C(C)C)O[C@@H](C)[C@@H](O)[C@H]1O	x	n	n	n	x	x	x	x	x
CN1CCN(C(=O)c2cnn(-c3ccccc3)c2NC(=O)c2ccccc2)CC1	n	n	n	n	n	n	x	x	x
O=C(O)c1cc2n(n1)CCN(Cc1ccccc1Cl)C2=O	n	n	n	n	n	n	x	x	x
O=C(c1cc2ccccc2o1)N1CCN(c2ccccn2)CC1	n	n	n	51	n	n	n	n	n
SMILES	APJ agonist	HTR2A ag	CXCR6 block	EBI2 block	CCR6 antagonist	APJ antagonist	EBI2 antag conf	EBI2 ag	bGal cs
Cc1cccc(N2CCN(C(=O)NCc3ccc(F)cc3)CC2)c1C	n	n	n	57.5	n	n	n	n	n
COCCN1C(=O)c2cc(C(=O)Nc3ccc(C)c(F)c3)ccc2C1Nc1ccc(C)c(F)c1 (configuration not stated)	n	n	n	86.4	n	n	64.8	n	n
c1ccc(OCCN2CCN(C(c3ccccc3)c3ccccc3)CC2)cc1	n	n	n	45.0	n	n	n	n	n
COc1cc2ccccc2cc1C(=O)Nc1ccc(Cc2ccncc2)cc1	n	n	n	47.9	n	n	n	n	n
O=C(COc1ccc(Cl)cc1)NCCSCc1cccc(Cl)c1	n	n	n	66	n	n	n	n	n
O=C(c1cc(=O)c2cc(Cl)ccc2o1)N1CCN(Cc2ccccc2)CC1	n	n	n	93	n	n	92	n	n
CCCCCn1c(N)c(C#N)c2nc3ccccc3nc21	n	n	n	n	n	n	x	x	x
O=C1CC2(CCN(C(=O)C3CC(=O)N(c4ccccc4)C3)CC2)Oc2ccccc21 (configuration not stated)	n	n	n	64.5	n	n	n	n	n
Cc1cc(C(=O)O/N=C(\N)c2ccncc2)ccc1[N+](=O)[O-]	n	n	n	n	n	n	x	x	x
COC(=O)c1sc(NC(=O)c2ccco2)nc1C	n	n	n	n	n	n	x	x	x
COC(=O)C1CCN(c2nc3ccccc3nc2C(C#N)C(=O)NCCc2ccccc2)CC1 (configuration not stated)	n	n	n	67.0	n	n	n	n	n
O=C(CCc1ccccc1)N1CCN(C(=O)CCc2ccccc2)CC1	x	n	n	55	n	x	n	n	n

Source: PubChem BioAssay
